Data as given in ChEMBL document CHEMBL1122299, “Potential cerebral perfusion agents: synthesis and evaluation of a radioiodinated vinylalkylbarbituric acid analogue” (J Med Chem, 1983).

Tests used:
Rattus norvegicus [1] = test: Distribution of radioactivity in thyroid tissue of rats at 5 mins after an intravenous injection; Value expressed as mean % injected dose, Range- 6.19-7.22; format: ADME, organism-based, Thyroid gland; details: in vivo
How it was run: (§1)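 Female Fischer 344 rats (10–12 wk, 170–200 g; food and water ad libitum) under ether received 7.95 μCi 125I-labeled agent (sp act ~155 mCi/mmol) in pH 7.4 phosphate buffer, filtered, via lateral tail vein. Four rats per time point (2 min–1 day). Killed by cervical fracture under ether; organs excised, saline-rinsed, blotted, weighed, gamma-counted; mean % injected dose/g with range.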

Rattus norvegicus [2] = test: Distribution of radioactivity in thyroid tissue of rats at 2 mins after an intravenous injection; Value expressed as mean % injected dose, Range- 6.65-8.0.8; format: ADME, organism-based, Thyroid gland; details: in vivo; how it was run: as §1
Rattus norvegicus [3] = test: Distribution of radioactivity in lung tissue of rats at 1 day after an intravenous injection; Value expressed as mean % injected dose, Range- 0.02-0.03; format: ADME, organism-based; details: in vivo, 24 h; how it was run: as §1
Rattus norvegicus [4] = test: Distribution of radioactivity in lung tissue of rats at 5 mins after an intravenous injection; Value expressed as mean % injected dose, Range- 0.98-1.22; format: ADME, organism-based; details: in vivo; how it was run: as §1
Rattus norvegicus [5] = test: Distribution of radioactivity in brain tissue of rats at 4 hr after an intravenous injection; Value expressed as mean % injected dose, Range- 0.03-0.04; format: ADME, organism-based; details: in vivo; how it was run: as §1
Rattus norvegicus [6] = test: Distribution of radioactivity in heart tissue of rats at 1 day after an intravenous injection; Value expressed as mean % injected dose, Range- 0.02-0.02; format: ADME, organism-based; details: in vivo, 24 h; how it was run: as §1
Rattus norvegicus [7] = test: Distribution of radioactivity in blood of rats at 2 hr after an intravenous injection; Value expressed as mean % injected dose, Range = 0.71-0.87; format: ADME, organism-based; details: in vivo; how it was run: as §1
Rattus norvegicus [8] = test: Distribution of radioactivity in brain tissue of rats at 5 mins after an intravenous injection; Value expressed as mean % injected dose, Range- 0.74-0.94; format: ADME, organism-based; details: in vivo; how it was run: as §1
Rattus norvegicus [9] = test: Distribution of radioactivity in thyroid tissue of rats at 2 hr after an intravenous injection; Value expressed as mean % injected dose, Range- 92-159; format: ADME, organism-based, Thyroid gland; details: in vivo; how it was run: as §1
Rattus norvegicus [10] = test: Distribution of radioactivity in liver tissue of rats at 2 hr after an intravenous injection; Value expressed as mean % injected dose, Range- 0.42-0.62; format: ADME, organism-based; details: in vivo; how it was run: as §1
Rattus norvegicus [11] = test: Distribution of radioactivity in blood of rats at 30 mins after an intravenous injection; Value expressed as mean % injected dose, Range = 0.68-1.03; format: ADME, organism-based; details: in vivo, 0.5 h; how it was run: as §1
Rattus norvegicus [12] = test: Ratio between the distribution of radioactivity of brain to that of blood tissue of rats at 30 min after an intravenous administration; format: ADME, organism-based; details: 0.5 h
How it was run: (§2)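 Same rats (four per time point, 2 min–1 day) after a 7.95 μCi tail-vein dose of 125I-labeled agent in pH 7.4 phosphate buffer. Brain and blood were excised, weighed and gamma-counted as % injected dose/g. The ratio compares brain to blood radioactivity and is reported as a mean.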

Rattus norvegicus [13] = test: Distribution of radioactivity in brain tissue of rats at 30 mins after an intravenous injection; Value expressed as mean % injected dose, Range- 0.25-0.37; format: ADME, organism-based; details: in vivo, 0.5 h; how it was run: as §1
Rattus norvegicus [14] = test: Ratio between the distribution of radioactivity of brain to that of blood tissue of rats at 1 hr after an intravenous administration; format: ADME, organism-based; how it was run: as §2
Rattus norvegicus [15] = test: Distribution of radioactivity in liver tissue of rats at 4 hr after an intravenous injection; Value expressed as mean % injected dose, Range- 0.19-0.23; format: ADME, organism-based; details: in vivo; how it was run: as §1
Rattus norvegicus [16] = test: Distribution of radioactivity in heart tissue of rats at 30 mins after an intravenous injection; Value expressed as mean % injected dose, Range- 0.55-0.82; format: ADME, organism-based; details: in vivo, 0.5 h; how it was run: as §1
Rattus norvegicus [17] = test: Distribution of radioactivity in thyroid tissue of rats at 4 hr after an intravenous injection; Value expressed as mean % injected dose, Range- 156-207; format: ADME, organism-based, Thyroid gland; details: in vivo; how it was run: as §1
Rattus norvegicus [18] = test: Distribution of radioactivity in heart tissue of rats at 1 hr after an intravenous injection; Value expressed as mean % injected dose, Range- 0.5-0.63; format: ADME, organism-based; details: in vivo; how it was run: as §1
Rattus norvegicus [19] = test: Distribution of radioactivity in brain tissue of rats at 1 hr after an intravenous injection; Value expressed as mean % injected dose, Range- 0.18-0.22; format: ADME, organism-based; details: in vivo; how it was run: as §1
Rattus norvegicus [20] = test: Distribution of radioactivity in blood of rats at 2 mins after an intravenous injection; Value expressed as mean % injected dose, Range = 0.88-1.15; format: ADME, organism-based; details: in vivo; how it was run: as §1
Rattus norvegicus [21] = test: Distribution of radioactivity in thyroid tissue of rats at 30 mins after an intravenous injection; Value expressed as mean % injected dose, Range- 18.74-30.84; format: ADME, organism-based, Thyroid gland; details: in vivo, 0.5 h; how it was run: as §1
Rattus norvegicus [22] = test: Distribution of radioactivity in blood of rats at 1 day after an intravenous injection; Value expressed as mean % injected dose, Range- 0.03-0.03; format: ADME, organism-based; details: in vivo, 24 h; how it was run: as §1
Rattus norvegicus [23] = test: Distribution of radioactivity in heart tissue of rats at 5 mins after an intravenous injection; Value expressed as mean % injected dose, Range- 1.13-1.29; format: ADME, organism-based; details: in vivo; how it was run: as §1
Rattus norvegicus [24] = test: Ratio between the distribution of radioactivity of brain to that of blood tissue of rats at 4 hr after an intravenous administration; format: ADME, organism-based; how it was run: as §2
Rattus norvegicus [25] = test: Distribution of radioactivity in heart tissue of rats at 2 mins after an intravenous injection; Value expressed as mean % injected dose, Range- 1.35-1.55; format: ADME, organism-based; details: in vivo; how it was run: as §1
Rattus norvegicus [26] = test: Distribution of radioactivity in lung tissue of rats at 2 mins after an intravenous injection; Value expressed as mean % injected dose, Range- 1.17-1.42; format: ADME, organism-based; details: in vivo; how it was run: as §1
Rattus norvegicus [27] = test: Distribution of radioactivity in blood of rats at 1 hr after an intravenous injection; Value expressed as mean % injected dose, Range-0.9-1.03; format: ADME, organism-based; details: in vivo; how it was run: as §1
Rattus norvegicus [28] = test: Distribution of radioactivity in blood of rats at 4 hr after an intravenous injection; Value expressed as mean % injected dose, Range- 0.45-0.48; format: ADME, organism-based; details: in vivo; how it was run: as §1
Rattus norvegicus [29] = test: Ratio between the distribution of radioactivity of brain to that of blood tissue of rats at 2 hr after an intravenous administration; format: ADME, organism-based; how it was run: as §2
Rattus norvegicus [30] = test: Distribution of radioactivity in heart tissue of rats at 2 hr after an intravenous injection; Value expressed as mean % injected dose, Range- 0.24-0.38; format: ADME, organism-based; details: in vivo; how it was run: as §1
Rattus norvegicus [31] = test: Distribution of radioactivity in thyroid tissue of rats at 1 day after an intravenous injection; Value expressed as mean % injected dose, Range- 406-499; format: ADME, organism-based, Thyroid gland; details: in vivo, 24 h; how it was run: as §1
Rattus norvegicus [32] = test: Distribution of radioactivity in blood of rats at 5 mins after an intravenous injection; Value expressed as mean % injected dose, Range-0.81-1; format: ADME, organism-based; details: in vivo; how it was run: as §1
Rattus norvegicus [33] = test: Ratio between the distribution of radioactivity of brain to that of blood tissue of rats at 5 min after an intravenous administration; format: ADME, organism-based; how it was run: as §2
Rattus norvegicus [34] = test: Ratio between the distribution of radioactivity of brain to that of blood tissue of rats at 2 min after an intravenous administration; format: ADME, organism-based; how it was run: as §2
Rattus norvegicus [35] = test: Distribution of radioactivity in lung tissue of rats at 30 mins after an intravenous injection; Value expressed as mean % injected dose, Range- 0.65-0.87; format: ADME, organism-based; details: in vivo, 0.5 h; how it was run: as §1
Rattus norvegicus [36] = test: Distribution of radioactivity in liver tissue of rats at 30 mins after an intravenous injection; Value expressed as mean % injected dose, Range- 0.97-1.41; format: ADME, organism-based; details: in vivo, 0.5 h; how it was run: as §1
Rattus norvegicus [37] = test: Distribution of radioactivity in brain tissue of rats at 1 day after an intravenous injection; Value expressed as mean % injected dose, Range- 0.007-0.008; format: ADME, organism-based; details: in vivo, 24 h; how it was run: as §1
Rattus norvegicus [38] = test: Distribution of radioactivity in heart tissue of rats at 4 hr after an intravenous injection; Value expressed as mean % injected dose, Range- 0.16-0.2; format: ADME, organism-based; details: in vivo; how it was run: as §1
Rattus norvegicus [39] = test: Distribution of radioactivity in liver tissue of rats at 2 mins after an intravenous injection; Value expressed as mean % injected dose, Range- 2.91-3.53; format: ADME, organism-based; details: in vivo; how it was run: as §1
Rattus norvegicus [40] = test: Distribution of radioactivity in lung tissue of rats at 1 hr after an intravenous injection; Value expressed as mean % injected dose, Range- 0.66-0.77; format: ADME, organism-based; details: in vivo; how it was run: as §1
Rattus norvegicus [41] = test: Distribution of radioactivity in lung tissue of rats at 2 hr after an intravenous injection; Value expressed as mean % injected dose, Range- 0.47-0.58; format: ADME, organism-based; details: in vivo; how it was run: as §1
Rattus norvegicus [42] = test: Distribution of radioactivity in brain tissue of rats at 2 mins after an intravenous injection; Value expressed as mean % injected dose, Range- 0.77-0.97; format: ADME, organism-based; details: in vivo; how it was run: as §1
Rattus norvegicus [43] = test: Distribution of radioactivity in lung tissue of rats at 4 hr after an intravenous injection; Value expressed as mean % injected dose, Range- 0.28-0.31; format: ADME, organism-based; details: in vivo; how it was run: as §1
Rattus norvegicus [44] = test: Distribution of radioactivity in liver tissue of rats at 5 mins after an intravenous injection; Value expressed as mean % injected dose, Range- 2.49-2.82; format: ADME, organism-based; details: in vivo; how it was run: as §1
Rattus norvegicus [45] = test: Ratio between the distribution of radioactivity of brain to that of blood tissue of rats at 1 day after an intravenous administration; format: ADME, organism-based; details: 24 h; how it was run: as §2
Rattus norvegicus [46] = test: Distribution of radioactivity in liver tissue of rats at 1 day after an intravenous injection; Value expressed as mean % injected dose, Range- 0.02-0.02; format: ADME, organism-based; details: in vivo, 24 h; how it was run: as §1
Rattus norvegicus [47] = test: Distribution of radioactivity in liver tissue of rats at 1 hr after an intravenous injection; Value expressed as mean % injected dose, Range- 0.71-0.93; format: ADME, organism-based; details: in vivo; how it was run: as §1
Rattus norvegicus [48] = test: Distribution of radioactivity in brain tissue of rats at 2 hr after an intravenous injection; Value expressed as mean % injected dose, Range- 0.08-0.13; format: ADME, organism-based; details: in vivo; how it was run: as §1

CCC1(CCC/C=C/I)C(=O)NC(=O)NC1=O
Activity (Rattus norvegicus [1]): 6.84
Activity (Rattus norvegicus [2]): 7.64
Activity (Rattus norvegicus [3]): 0.02
Activity (Rattus norvegicus [4]): 1.08
Activity (Rattus norvegicus [5]): 0.03
Activity (Rattus norvegicus [6]): 0.02
Activity (Rattus norvegicus [7]): 0.76
Activity (Rattus norvegicus [8]): 0.82
Activity (Rattus norvegicus [9]): 130
Activity (Rattus norvegicus [10]): 0.5
Activity (Rattus norvegicus [11]): 0.92
Ratio (Rattus norvegicus [12]): 0.36
Activity (Rattus norvegicus [13]): 0.33
Ratio (Rattus norvegicus [14]): 0.2
Activity (Rattus norvegicus [15]): 0.21
Activity (Rattus norvegicus [16]): 0.71
Activity (Rattus norvegicus [17]): 178
Activity (Rattus norvegicus [18]): 0.56
Activity (Rattus norvegicus [19]): 0.19
Activity (Rattus norvegicus [20]): 1
Activity (Rattus norvegicus [21]): 26.16
Activity (Rattus norvegicus [22]): 0.03
Activity (Rattus norvegicus [23]): 1.23
Ratio (Rattus norvegicus [24]): 0.07
Activity (Rattus norvegicus [25]): 1.49
Activity (Rattus norvegicus [26]): 1.31
Activity (Rattus norvegicus [27]): 0.97
Activity (Rattus norvegicus [28]): 0.46
Ratio (Rattus norvegicus [29]): 0.14
Activity (Rattus norvegicus [30]): 0.33
Activity (Rattus norvegicus [31]): 434
Activity (Rattus norvegicus [32]): 0.9
Ratio (Rattus norvegicus [33]): 0.91
Ratio (Rattus norvegicus [34]): 0.83
Activity (Rattus norvegicus [35]): 0.79
Activity (Rattus norvegicus [36]): 1.21
Activity (Rattus norvegicus [37]): 0.007
Activity (Rattus norvegicus [38]): 0.18
Activity (Rattus norvegicus [39]): 3.19
Activity (Rattus norvegicus [40]): 0.72
Activity (Rattus norvegicus [41]): 0.52
Activity (Rattus norvegicus [42]): 0.83
Activity (Rattus norvegicus [43]): 0.29
Activity (Rattus norvegicus [44]): 2.69
Ratio (Rattus norvegicus [45]): 0.26
Activity (Rattus norvegicus [46]): 0.02
Activity (Rattus norvegicus [47]): 0.82
Activity (Rattus norvegicus [48]): 0.1
